The nature of data set [1]: folding enthalpy; higher = less favourable; fluorescence melt of hairpins on a sequencing array, two-state fit. Particulars: sodium 0.088 M. The method in brief: (§1)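 Bootstrapped two-state fits yielded melting temperature and folding enthalpy for library hairpins. Cy3 fluorescence, with annealed Cy3 and quencher oligos, was imaged on a sequenced MiSeq flow cell in 50 mM Na-HEPES pH 8.0, 25 mM NaCl in 2.5 °C steps up to 60 °C, and normalised to pre-quench Cy3 and to control constructs. Four replicates were combined by inverse variance, and fitted temperatures were raised by 9.35 °C to match UV melts.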

The nature of data set [2]: melting temperature; fluorescence melt of hairpins on a sequencing array, two-state fit, raised by 9.35 °C to match UV melts. The following applies: sodium 0.088 M. In outline:
as §1

For the sequence GATGGGAAACCATC (((((....))))), in data set [1], the folding enthalpy was -26.5 kcal/mol. Also, the Tm in data set [2] amounted to 49.9 °C.
Turning to GATGGGACGAAAGTCATC (((..(((....)))))), in data set [1], the folding enthalpy was -15.4 kcal/mol. For the same sequence, the Tm in data set [2] worked out at 31.9 °C.
Consider GATGGGCGAAAGCCTATC (((.(((....))).))), for which the folding enthalpy in data set [1] was -22.3 kcal/mol. Besides, in data set [2], the Tm stood at 53.9 °C.
Taken in the same sequence, the figures for GATGGGGAAACCCATC ((((((....)))))) were -34.2 kcal/mol and 57.8 °C.
Taken in the same sequence, the figures for GATGGGGGAAACCCCACC (.(((((....))))).) were -12.6 kcal/mol and 39.9 °C.
For GATGGGGGAAACCCTATC (((.(((....))).))) the same measures were -23.4 kcal/mol and 45 °C.
Turning to GATGTACCGAAAGGTATC (((..(((....)))))), in data set [1], the folding enthalpy was -14 kcal/mol. Further, in data set [2], the Tm is 32.2 °C.
Taken in the same sequence, the figures for GATGTAGGAAACTACATC (((((((....))))))) were -40.4 kcal/mol and 54.6 °C.
For GATGTAGGAAACTGCATC ((((.((....)).)))) the same measures were -34.6 kcal/mol and 45 °C.
With GATGTCGCGAAAGCGATC (((..(((....)))))), the folding enthalpy in data set [1] is -8.5 kcal/mol. Further, in data set [2], the Tm was found to be 31.1 °C.
As to GATGTGCGAAAGCAGATC (((.(((....))).))), the folding enthalpy in data set [1] is -32.7 kcal/mol. Also, the Tm in data set [2] was 52.5 °C.
Taken in the same sequence, the figures for GATGTGGGAAACCACACC (.(((((....))))).) were -14.1 kcal/mol and 39 °C.
Taken in the same sequence, the figures for GATGTGGGAAACCACGTC ((.((((....)))).)) were -26.5 kcal/mol and 51 °C.
Taken in the same sequence, the figures for GATGTGGGAAACCATGTC ((..(((....)))..)) were -32.6 kcal/mol and 34.9 °C.
As to GATGTTCCGAAAGGAATC (((..(((....)))))), in data set [1], the folding enthalpy is -13.2 kcal/mol. In addition, the Tm in data set [2] was found to be 32.4 °C.
As to GATGTTGCGAAAGCAATC (((..(((....)))))), the folding enthalpy in data set [1] was -10.9 kcal/mol. Further, the Tm in data set [2] turned out to be 32.7 °C.
Taken in the same sequence, the figures for GATTAACGAAAGTTATC (((.(((....)))))) were -13.2 kcal/mol and 31.3 °C.
For GATTACCCGAAAGGGATC (((..(((....)))))) the same measures were -12.1 kcal/mol and 26.3 °C.
In the case of GATTACCGAAAGGTCATC (((.(((....))).))), in data set [1], the folding enthalpy is -28.8 kcal/mol. In data set [2], the Tm was 38.2 °C.
Taken in the same sequence, the figures for GATTACGAAAGTAAAATC ((((((....)))..))) were -17.6 kcal/mol and 28.5 °C.
For GATTACGAAAGTAGATC ((((((....))).))) the same measures were -19 kcal/mol and 29 °C.
Taken in the same sequence, the figures for GATTAGGGAAACTTAATC (((((.(....).))))) were -17.3 kcal/mol and 29.1 °C.
For the sequence GATTATGCGAAAGCAATC (((..(((....)))))), the folding enthalpy in data set [1] is -9.91 kcal/mol. In addition, the Tm in data set [2] is 23.4 °C.
GATTCCCCGAAAGGGATC (((..(((....)))))): in data set [1], the folding enthalpy is -12.2 kcal/mol. Further, in data set [2], the Tm stood at 29.2 °C.
Taken in the same sequence, the figures for GATTCCGAAAGGAGAATC ((((((....)))..))) were -17.4 kcal/mol and 32.7 °C.
In the case of GATTCCGAAAGGAGCATC ((((((....)))..))), in data set [1], the folding enthalpy is -11.6 kcal/mol. Moreover, in data set [2], the Tm amounted to 27.3 °C.
Taken in the same sequence, the figures for GATTCCGGAAACGAAATC ((((.((....)).)))) were -31.6 kcal/mol and 34.3 °C.
For GATTCGAAAGAATC (((((....))))) the same measures were -29.7 kcal/mol and 51.5 °C.
For GATTCGGAAACGAATC ((((((....)))))) the same measures were -32.2 kcal/mol and 58.6 °C.
GATTCTGGAAACAGAACC (.(((((....))))).): the folding enthalpy in data set [1] is -17.6 kcal/mol. For the same sequence, the Tm in data set [2] came to 33.6 °C.
For GATTCTGGAAACAGAATC (((((((....))))))) the same measures were -43.9 kcal/mol and 55 °C.
Taken in the same sequence, the figures for GATTGAGGAAACTCAATC (((((((....))))))) were -52.3 kcal/mol and 53.6 °C.
For GATTGCCGAAAGGCTATC (((.(((....))).))) the same measures were -19.1 kcal/mol and 51.4 °C.
On to GATTGCGAAAGCAACATC ((((((....)))..))), for which the folding enthalpy in data set [1] was -9.24 kcal/mol. The Tm in data set [2] is 28.5 °C.
Regarding GATTGCGAAAGCAGTATC ((((((....)))..))), the folding enthalpy in data set [1] was -10.9 kcal/mol. Moreover, the Tm in data set [2] came to 32.1 °C.
Taken in the same sequence, the figures for GATTGCGAAAGCATAATC ((((((....)))..))) were -12.8 kcal/mol and 33.1 °C.

These data come from the array DNA melting data of Ke et al. (doi:10.1101/2024.01.08.574731).
